# Laboratory results taken from ChEMBL document CHEMBL1152770, “Inhibitors of hepatitis C virus polymerase: synthesis and biological characterization of unsymmetrical dialkyl-hydroxynaphthalenoyl-benzothiadiazines” (J Med Chem, 2009).
# Tests used:
# [1] = Inhibition of HCV isolate BK NS5B polymerase after 3 hrs by scintillation counting
# [2] = Inhibition of HCV isolate H77 NS5B polymerase after 3 hrs by scintillation counting
# [3] = Aqueous solubility in 50 mM phosphate buffer at pH 7.4; type: physicochemical
# Outline: (§1)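 Equilibrium solubility in PEG 400, in 50 mM citrate buffer pH 4 or in 50 mM phosphate buffer pH 7.4. Buffers brought to ionic strength 0.155 M with NaCl. Vials rotated at 25 °C for 4 days, final pH measured, then supernatant assayed by reverse-phase HPLC at 262 nm against a linear standard curve.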
# [4] = Solubility in polyethylene glycol 400 at 25 deg C; type: physicochemical
# Outline: as §1
# [5] = n-Octanol-phosphate buffer distribution coefficient, log D at pH 7.4; type: physicochemical
# Outline: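 Compound was dissolved in n-octanol and mixed with 50 mM phosphate buffer, isotonic with NaCl, pH 7.4. The mixture was tumbled at 25 °C, 25 rpm, for 2-3 days, then centrifuged to split the phases. Each phase was assayed by reverse-phase HPLC (UV 262 nm) against a linear standard curve. D is the octanol/buffer concentration ratio.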
# [6] = Plasma concentration in rat at 5 mg/kg, po after 6 hrs; type: ADME, organism-based; design: dose 5 mg/kg, route oral
# Outline: (§2)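 Vehicle DMSO:PEG400 (10:90, v/v). Dosing at 5 mg/kg in rat and monkey; dog 5 mg/kg or 2.5 mg/kg. Protein precipitation with acetonitrile, then LC-MS/MS in negative-ion MRM (m/z 516.2→437.0) against spiked standards with internal standard.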
# [7] = Plasma concentration in rat at 5 mg/kg, po after 12 hrs; type: ADME, organism-based; design: dose 5 mg/kg, route oral
# Outline: as §2
# [8] = Drug level in rat liver at 5 mg/kg, po after 12 hrs; type: ADME, organism-based; design: dose 5 mg/kg, route oral; settings: read-out: Drug uptake
# Outline: (§3)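 Rats dosed orally at 5 mg/kg, four groups, sacrificed at 6 and 12 h. Plasma and liver homogenate extracted by acetonitrile protein precipitation with internal standard and quantified by LC-MS (negative-ion MRM). Liver/plasma ratio taken from the two concentrations.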
# [9] = Drug level in rat liver at 5 mg/kg, po after 6 hrs; type: ADME, organism-based; design: dose 5 mg/kg, route oral; settings: read-out: Drug uptake
# Outline: as §3
# [10] = Ratio of drug level in liver to plasma in rat at 5 mg/kg, po after 12 hrs; type: ADME, organism-based; design: dose 5 mg/kg, route oral
# Outline: as §3
# [11] = Ratio of drug level in liver to plasma in rat at 5 mg/kg, po after 6 hrs; type: ADME, organism-based; design: dose 5 mg/kg, route oral
# Outline: as §3
# [12] = Metabolic stability in human liver microsomes assessed as intrinsic clearance; type: ADME, Microsome
# [13] = AUC in monkey at 5 mg/kg, iv; type: ADME, organism-based, Macaca mulatta; design: dose 5 mg/kg, route intravenous; settings: rhesus monkey, plasma
# Outline: as §2
# [14] = Volume of distribution at steady state in dog at 5 mg/kg, iv; type: ADME, organism-based, Canis lupus familiaris; design: dose 5 mg/kg, route intravenous; settings: in vivo, read-out: Vdss
# Outline: (§4)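 Single intravenous dose. Heparinized plasma sampled at 0.1, 0.25, 0.5, 1, 2, 4, 6, 9, 12 and 24 h, plus 3 and 15 h in dog. Drug was isolated by acetonitrile protein precipitation and quantified by LC-MS in negative-ion MRM mode (m/z 516.2→437.0) against an internal standard. Concentrations came from unweighted linear regression of spiked standards.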
# Hepatocyte [15] = experiment: Metabolic stability in human hepatocytes assessed as intrinsic clearance; type: ADME, cell-based, Liver
# [16] = AUC in rat at 5 mg/kg, iv; type: ADME, organism-based; design: dose 5 mg/kg, route intravenous; settings: plasma
# Outline: as §2
# [17] = Metabolic stability in monkey hepatocytes assessed as intrinsic clearance; type: ADME, cell-based, Macaca mulatta, Liver, Hepatocyte; settings: rhesus monkey
# [18] = Terminal phase volume of distribution in dog at 5 mg/kg, iv; type: ADME, organism-based, Canis lupus familiaris; design: dose 5 mg/kg, route intravenous; settings: in vivo, read-out: Vbeta
# Outline: as §2
# [19] = Terminal phase volume of distribution in rat at 5 mg/kg, iv; type: ADME, organism-based; design: dose 5 mg/kg, route intravenous; settings: in vivo, read-out: Vbeta
# Outline: as §4
# [20] = Elimination half life in rat at 5 mg/kg, iv; type: ADME, organism-based; design: dose 5 mg/kg, route intravenous; settings: in vivo, read-out: beta t1/2 (converted)
# Outline: as §2
# Hepatitis C virus [21] = experiment: Antiviral activity against HCV 1a containing chimeric genotype 1a-H77/1b-con1 subgenom in human Huh7 cells assessed as reduction in viral RNA after 4 days by RT-PCR; settings: subtype 1a, Huh-7, 96 h
# Hepatitis C virus [22] = experiment: Ratio of EC50 for HCV isolate Con1 in presence of 40% human serum to EC50 for HCV isolate Con1; type: functional, Hepacivirus hominis
# Outline: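 Genotype 1b-con1 subgenomic replicon in Huh-7 cells. Four-day incubation with inhibitor in medium with 5% FBS, with or without 40% human serum. EC50 from the fall in HCV RNA copy number by real-time PCR. Ratio is EC50 with serum over EC50 without.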
# [23] = Elimination half life in monkey at 5 mg/kg, iv; type: ADME, organism-based, Macaca mulatta; design: dose 5 mg/kg, route intravenous; settings: rhesus monkey, in vivo, read-out: beta t1/2 (converted)
# Outline: as §2
# [24] = Metabolic stability in rat liver microsomes assessed as intrinsic clearance; type: ADME, Microsome
# [25] = Terminal phase volume of distribution in monkey at 5 mg/kg, iv; type: ADME, organism-based, Macaca mulatta; design: dose 5 mg/kg, route intravenous; settings: rhesus monkey, in vivo, read-out: Vbeta
# Outline: as §4
# [26] = AUC in dog at 5 mg/kg, iv; type: ADME, organism-based, Canis lupus familiaris; design: dose 5 mg/kg, route intravenous; settings: plasma
# Outline: as §2
# [27] = Cytotoxicity against human HuH7 cells by MTT assay; type: cell-based, Huh-7; settings: read-out: TD50 (the source's name)
# Outline: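 Cytotoxicity in Huh-7 replicon cultures measured by MTT colorimetric assay after the four-day incubation.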
# [28] = Elimination half life in dog at 5 mg/kg, iv; type: ADME, organism-based, Canis lupus familiaris; design: dose 5 mg/kg, route intravenous; settings: in vivo, read-out: beta t1/2 (converted)
# Outline: as §2
# [29] = Plasma clearance in rat at 5 mg/kg, iv; type: ADME, organism-based; design: dose 5 mg/kg, route intravenous
# Outline: as §2
# Hepatitis C virus [30] = experiment: Antiviral activity against HCV isolate Con1 in human Huh7 cells assessed as reduction in viral RNA after 4 days by RT-PCR; settings: isolate Con1, Huh-7, 96 h
# Hepatocyte [31] = experiment: Metabolic stability in rat hepatocytes assessed as intrinsic clearance; type: ADME, cell-based, Liver
# [32] = Metabolic stability in dog liver microsomes assessed as intrinsic clearance; type: ADME, Canis lupus familiaris, Microsome
# [33] = Metabolic stability in monkey liver microsomes assessed as intrinsic clearance; type: ADME, Macaca mulatta, Microsome; settings: rhesus monkey
# [34] = Volume of distribution at steady state in monkey at 5 mg/kg, iv; type: ADME, organism-based, Macaca mulatta; design: dose 5 mg/kg, route intravenous; settings: rhesus monkey, in vivo, read-out: Vdss
# Outline: as §4
# [35] = Plasma clearance in dog at 5 mg/kg, iv; type: ADME, organism-based, Canis lupus familiaris; design: dose 5 mg/kg, route intravenous
# Outline: as §2
# [36] = Volume of distribution at steady state in rat at 5 mg/kg, iv; type: ADME, organism-based; design: dose 5 mg/kg, route intravenous; settings: in vivo, read-out: Vdss
# Outline: as §4
# [37] = Plasma clearance in monkey at 5 mg/kg, iv; type: ADME, organism-based, Macaca mulatta; design: dose 5 mg/kg, route intravenous; settings: rhesus monkey
# Outline: as §2
# [38] = Metabolic stability in dog hepatocytes assessed as intrinsic clearance; type: ADME, cell-based, Canis lupus familiaris, Liver, Hepatocyte
compound,measurement,setting,value
CC(C)(C)CC[C@]1(C)C(=O)C(C2=NS(=O)(=O)c3cc(NS(C)(=O)=O)ccc3N2)=C(O)c2ccccc21,IC50,[1],518 nM
same,IC50,[2],444 nM
CS(=O)(=O)Nc1ccc2c(c1)S(=O)(=O)N=C(c1c([O-])c3ccccc3n(NC3CCC3)c1=O)N2.[Na+],solubility,[3],< 0.07 µg/mL
same,solubility,[4],> 191.8 mg/mL
same,logD,[5],1.45
CC(C)CC[C@]1(C)C(=O)C(C2=NS(=O)(=O)c3cc(NS(C)(=O)=O)ccc3N2)=C(O)c2ccccc21,IC50,[1],2300 nM
same,IC50,[2],624 nM
CC(C)(C)CC[C@@]1(C)C(=O)C(C2=NS(=O)(=O)c3cc(NS(C)(=O)=O)ccc3N2)=C(O)c2ccccc21,concentration at 6 h,[6],2240 nM
same,concentration at 12 h,[7],320 nM
same,concentration at 12 h,[8],4190 ng/g
same,concentration at 6 h,[9],21800 ng/g
same,Kp at 12 h,[10],20
same,Kp at 6 h,[11],17
CC(C)CC[C@@]1(C)C(=O)C(C2=NS(=O)(=O)c3cc(NS(C)(=O)=O)ccc3N2)=C([O-])c2ccccc21.[Na+],microsomal CLint,[12],29.6 µL/min/mg
same,AUC,[13],10200 ng·h/mL
same,Vd,[14],1.1 L/kg
same,CL,Hepatocyte [15],6.8 µL/min/mg
same,AUC,[16],5200 ng·h/mL
same,CL,[17],29.2 µL/min/mg
same,Vd,[18],1.74 L/kg
same,concentration at 12 h,[8],1430 ng/g
same,Vd,[19],1.97 L/kg
same,IC50,[1],0.9 nM
same,half-life,[20],1.2 h
same,EC50,Hepatitis C virus [21],11 nM
same,Ratio EC50,Hepatitis C virus [22],14
same,half-life,[23],0.7 h
same,microsomal CLint,[24],36.3 µL/min/mg
same,Vd,[25],0.5 L/kg
same,IC50,[2],1.3 nM
same,AUC,[26],11800 ng·h/mL
same,CC50,[27],35300 nM
same,half-life,[28],2.7 h
same,clearance,[29],16 mL/min/kg
same,EC50,Hepatitis C virus [30],3 nM
same,CL,Hepatocyte [31],9 µL/min/mg
same,concentration at 6 h,[9],3800 ng/g
same,microsomal CLint,[32],3.5 µL/min/mg
same,microsomal CLint,[33],62 µL/min/mg
same,Vd,[34],0.19 L/kg
same,clearance,[35],7.33 mL/min/kg
same,Vd,[36],1.72 L/kg
same,clearance,[37],8.5 mL/min/kg
same,CL,[38],2.2 µL/min/mg
